Screening data deposited in PubChem by several laboratories.
An excerpt weighted towards active compounds, which were near 2.7% of everything screened.
Rpn11 block – Rpn11 (human) deubiquitinase inhibition; O00487; 360,000 compounds, 0.59% hits; AID 588493; inhibition, % at 20 µM; human 26S proteasome, Ub4-pepOG fluorescence polarization; 20S core pre-blocked with epoxomicin;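 active means inhibition at 20 µM, scaled to each plate's controls, above about 33%, limit read from the data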
Target sequence (O00487 whole entry, looked up): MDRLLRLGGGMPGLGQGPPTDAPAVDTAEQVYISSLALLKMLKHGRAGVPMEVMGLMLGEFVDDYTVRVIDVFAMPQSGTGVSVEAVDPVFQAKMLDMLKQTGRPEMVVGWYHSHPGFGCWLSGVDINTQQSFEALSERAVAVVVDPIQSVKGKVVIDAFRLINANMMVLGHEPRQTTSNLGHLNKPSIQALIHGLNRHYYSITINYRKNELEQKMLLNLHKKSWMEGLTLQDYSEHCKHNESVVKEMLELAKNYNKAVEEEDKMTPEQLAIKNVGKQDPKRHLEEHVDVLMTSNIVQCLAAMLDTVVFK
NadD inh – inhibitors of Staphylococcus aureus NadD | 360,000 compounds, 0.78% hits | purified NadD enzyme, colorimetric absorbance read-out | inhibition, % at 20 µM; in the data active means inhibition above about 26%
PP1 counter – PP1-alpha (human) inhibition in PP5 counter-screen | purified PP1alpha, OMFP fluorescence | inhibition, % at 6.7 µM | 320,000 compounds, 0.9% hits | AID 2235;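 active means inhibition above the mean inhibition of all tested compounds plus 3 SD, computed separately for each screening campaign, cut at about 15% in these data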
Target sequence (P62136 whole entry, looked up): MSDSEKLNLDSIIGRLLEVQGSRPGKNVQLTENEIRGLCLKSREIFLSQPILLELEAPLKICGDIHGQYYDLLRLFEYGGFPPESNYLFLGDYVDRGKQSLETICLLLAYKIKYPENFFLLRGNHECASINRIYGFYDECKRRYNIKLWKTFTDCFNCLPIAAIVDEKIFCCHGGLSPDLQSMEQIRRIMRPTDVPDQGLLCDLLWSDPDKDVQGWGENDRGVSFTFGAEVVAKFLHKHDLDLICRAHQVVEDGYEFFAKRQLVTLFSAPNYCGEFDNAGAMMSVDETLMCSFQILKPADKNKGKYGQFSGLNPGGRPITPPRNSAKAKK
TPT1 inhibitor – blocks Candida albicans tRNA 2'-phosphotransferase; recombinant caTPT1, FP RNA substrate dephosphorylation; inhibition, % at 5 µM; 300,000 compounds, 0.81% hits;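 active means inhibition above the mean of all tested compounds plus 3 SD, set per screening campaign, cut at about 24% in these data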
CSN deneddyl inh – inhibitors of human CSN-mediated cullin deneddylation. Purified CSN, SCF-Nedd8-OG deneddylation, fluorescence polarization. inhibition, % at 12.5 µM. 360,000 compounds, 0.38% hits;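 active means pattern-corrected inhibition above about 35%, with an unprinted fluorescence ratio check between 0.5 and 1.5, limit read from the data, passing the limit was not always enough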
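Material: human Csn5 produced in HEK293T cells; Input: enzyme 0.24 nM; Reagent: SCFSkp2-Nedd8OG substrate at 10 nM final; Dosing: 12.5 µM compound; Incubation: 90 min reaction at room temperature; Detection: fluorescence polarization of the substrate; Evaluation: % inhibition of substrate cleavage by Csn5; Control set: substrate-only high control, full reaction low control.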
HNF4A DNA FP – change in binding of human HNF4 alpha to DNA | P41235 | HNF4a-FITC DNA binding, fluorescence polarization, 1 h | activity change, % at 10 µM | 360,000 compounds, 0.3% hits | AID 1224865; in the data active means activity change above about 30%, passing the limit was not always enough
caTPT1 confirm – TPT1 (C. albicans) inhibition, confirmation; shares compounds with TPT1 inhibitor; recombinant caTPT1, fluorescence polarization, RNase T1 coupled; inhibition, % at 5 µM; 2,400 compounds, 74% hits; AID 2149;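 active means inhibition above the primary screen limit, the mean inhibition of all tested compounds plus 3 SD, cut at about 25% in these data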
RNase T1 inh – blocks Aspergillus oryzae RNase T1, a TPT1 counter-screen; AID 2153; 2,400 compounds, 83% hits; inhibition, % at 5 µM; shares compounds with TPT1 inhibitor; RNase T1 cleavage, fluorescence polarization, 1536-well;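 active means inhibition above the solvent-only control well mean plus 3 SD, limit set per screening run, cut at about 23% in these data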;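 further: inhibitors block cleavage so intact labeled substrate keeps polarization high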
Each line names hits and unclear results; the compound was inactive in the other large screens (follow-up assays come after a bar, where shown).

CC(C)N1CCc2c(sc(NC(=S)NC(=O)c3ccccc3)c2C#N)C1	TPT1 inhibitor 94, CSN deneddyl inh 40, HNF4A DNA FP 44 (not shown: Rpn11 block) | caTPT1 confirm 81 | RNase T1 inh 86
CCOc1ccc2nc(N/C(N)=N/C(=S)Nc3ccc(C)c(C)c3)nc(C)c2c1	none
O=[N+]([O-])c1ccc(N(c2ccccc2)c2ccccc2)cc1	TPT1 inhibitor 30 (not shown: Rpn11 block) | caTPT1 confirm 32 | RNase T1 inh 46
O=c1c[n+]([O-])c2ccccc2n1OCc1ccccn1	TPT1 inhibitor 26 | caTPT1 confirm inactive | RNase T1 inh inactive
CCN1CCN(C(=O)CCn2c(=O)c3cccn3c3cccnc32)CC1	none
COc1ccccc1N1CCCSC1=Nc1ccccc1	none (no result: PP1 counter, TPT1 inhibitor)
O=C(O)c1ccc(/C=C/c2ccc3cccc(O)c3n2)cc1	none (no result: PP1 counter, TPT1 inhibitor)
COc1ccc(NC(=O)C2CCCN2C(=O)Oc2ccccc2)cc1 (centres undefined)	TPT1 inhibitor 47 | caTPT1 confirm inactive | RNase T1 inh inactive
CCCC(=O)Nc1nc2n(n1)C(c1ccccc1)CC(=O)N2 (centres undefined)	none
CCN1CCN(Cc2ccc(NC(=O)c3ccc(C)c(NC(=O)c4ccno4)c3)cc2C(F)(F)F)CC1	none
CCOC(=O)c1c(-c2ccc(OC)cc2)csc1/N=C/C1C(=O)CCCC1=O	TPT1 inhibitor 172 | caTPT1 confirm 25 | RNase T1 inh 36
Cc1ccc(CNC(=O)Cn2cnc(C(=O)Nc3ccc(C)c(C)c3)n2)o1	none (no result: PP1 counter, TPT1 inhibitor)
CNc1ccc(Br)cc(C(=O)/C=C/c2ccc(OC)cc2)c1=O	TPT1 inhibitor 53 | caTPT1 confirm 36 | RNase T1 inh 46
O=C(COc1ccccc1)Nc1ccc(S(=O)(=O)N2CCCCCC2)cc1	none
COc1cc(NC(=O)C2=C(N3CCOCC3)/C(=C\c3ccc(N(C)C)cc3)CCC2)cc(OC)c1OC	TPT1 inhibitor 32.1 | caTPT1 confirm inactive | RNase T1 inh 25.7
O=C(c1ccccc1)N(c1ccccc1)c1nccc2ccccc12	none (no result: PP1 counter, TPT1 inhibitor)
CC1=NN(c2ccccc2)C(=O)/C1=C\C=C1\N(C)c2ccccc2C1(C)C	TPT1 inhibitor 61, HNF4A DNA FP 70 (not shown: Rpn11 block) | caTPT1 confirm 51 | RNase T1 inh 64
NNC(=O)CSc1c(-c2ccccc2)c2cc(Cl)ccc2[nH]c1=O	none (no result: PP1 counter, TPT1 inhibitor)
COc1cc(/C=C/c2sc3ccccc3[n+]2CCCS(=O)(=O)[O-])ccc1O	TPT1 inhibitor 86, HNF4A DNA FP 87 (not shown: Rpn11 block) | caTPT1 confirm 97 | RNase T1 inh 101
O=C(NCCN1C(=O)S/C(=C\c2ccc(F)cc2)C1=O)C1CCN(S(=O)(=O)c2cccs2)CC1	none
COc1ccc(C2=C/C(=C/c3cccnc3)C(=O)O2)cc1OC	TPT1 inhibitor 80 (not shown: Rpn11 block) | caTPT1 confirm 80 | RNase T1 inh 85
CCC(CO)[n+]1c(C)cc(/C=C2\Sc3ccccc3N2Cc2ccccc2)cc1C (centres undefined)	TPT1 inhibitor 127 (not shown: Rpn11 block) | caTPT1 confirm 131 | RNase T1 inh 134
O=C(N/N=C/c1sc(N2CCOCC2)nc1-c1ccccc1)c1ccc(O)cc1	none
COCCNC(=O)C1(C)CCCN(Cc2cc(-c3ccccc3)n(C)n2)C1 (centres undefined)	none (no result: PP1 counter, TPT1 inhibitor)
Cc1c(NC(=O)Cc2noc3ccccc23)cccc1[N+](=O)[O-]	TPT1 inhibitor 74 | caTPT1 confirm inactive | RNase T1 inh inactive
CCc1cccc(CC)c1NC(=O)C1CCN(C(=O)c2ccco2)CC1	none
COc1ccc(OC)c(CNC(=O)C2CCC(=O)N2C(C)C)c1 (centres undefined)	none
CCN1C(=O)[C@@H]2Cc3c([nH]c4ccccc34)C(c3cc(OC)c(OC)c(OC)c3)N2C1=S (some centres undefined)	TPT1 inhibitor 58.0 (not shown: Rpn11 block) | caTPT1 confirm 64.4 | RNase T1 inh 73.2
O=C1CCN(Cc2ccccc2)S(=O)(=O)c2ccc(F)cc21	none (no result: TPT1 inhibitor)
O=C(CCNS(=O)(=O)c1ccc(Br)cc1)NCc1cccs1	none
Cc1c(/C=N\NC(=O)C2COc3ccccc3O2)c2ccccc2n1C (centres undefined)	TPT1 inhibitor 51 | caTPT1 confirm inactive | RNase T1 inh inactive
CCOC(=O)c1c(NC(=O)C(C)Sc2cccc[n+]2[O-])sc2c1CCN(Cc1ccccc1)C2 (centres undefined)	TPT1 inhibitor 71 | caTPT1 confirm 77 | RNase T1 inh 86
CCN1CCN(Cc2ccc(NC(=O)c3cc(NC(=O)N4CCNC4=O)cc(OC)c3)cc2C(F)(F)F)CC1	none
Cc1ccc(/C=C2/Sc3ccc(C(=O)N4CCN(c5ccccn5)CC4)cc3NC2=O)cc1	TPT1 inhibitor 28 | caTPT1 confirm 49 | RNase T1 inh 61
Oc1ccc(Nc2nc3ccccc3nc2Nc2ccc(O)cc2)cc1	Rpn11 block 53, TPT1 inhibitor 52, HNF4A DNA FP 44 | caTPT1 confirm 49 | RNase T1 inh 67
CC(C)C1Cc2c(sc(NC(=S)NC(=O)c3ccccc3)c2C#N)CO1 (centres undefined)	none
Cc1cc(C)cc(C(=O)NC(CC(N)=O)c2ccc(NC3CCCCCCC3)c([N+](=O)[O-])c2)c1 (centres undefined)	none
CNC(=O)Cn1nc(C)c(S(=O)(=O)N2CCOCC2)c1C	none (no result: PP1 counter, TPT1 inhibitor)
COc1cc(C=c2c3ccccc3n3c2cc(-c2ccccc2)[n+]3C)cc(OC)c1OC	none (no result: PP1 counter, TPT1 inhibitor)
CCCN1CCc2c(sc(NC(=S)NC(=O)c3ccccc3)c2C#N)C1	TPT1 inhibitor 88 (not shown: Rpn11 block) | caTPT1 confirm 62 | RNase T1 inh 71
COc1ccc2cc3cc(C(=O)N4CCN(c5ccccn5)CC4)oc3nc2c1	none
COc1ccc2[nH]cc(CCNC(=O)Cc3c(F)cccc3Cl)c2c1	none
N#C/C(=C\c1ccc(-c2ccc(C(=O)O)cc2)o1)C(=O)Nc1ccc(F)cc1	TPT1 inhibitor 33 | caTPT1 confirm 48 | RNase T1 inh 61
O=C(N/N=C/c1ccc(-c2cccc([N+](=O)[O-])c2)o1)c1cccs1	none
CC(C)(C)c1ccc(/C=C2\Oc3cc(O)ccc3C2=O)cc1	TPT1 inhibitor 30 | caTPT1 confirm 67 | RNase T1 inh 72
O=C1N(Cc2cccc(Cl)c2)C[C@@H]2C[C@@H](c3c[nH]c4ccccc34)N3CCC[C@@]123	TPT1 inhibitor 26, CSN deneddyl inh 49, HNF4A DNA FP 85 (not shown: Rpn11 block) | caTPT1 confirm 30 | RNase T1 inh 40
CCN(CC)c1ccc2c(c1)oc(=O)c1c(Cl)cc(=O)oc12	TPT1 inhibitor 25 | caTPT1 confirm 37 | RNase T1 inh 50
